Experimental findings from ChEMBL document CHEMBL4229460, “Design and biological evaluation of novel hybrids of 1, 5-diarylpyrazole and Chrysin for selective COX-2 inhibition” (Bioorg Med Chem, 2018) are described below.

Structures are written as SMILES. Some results are limits rather than exact numbers.

In test [1] the test system is HeLa. Nature of the test: Disruption of mitochondrial membrane potential in human HeLa cells assessed as collapse of the mitochondrial membrane potential at 10 uM after 12 hrs by JC1 staining based flow cytometry (reference value: 0.768%). The test is classed as functional. On the technique in general: A flow cytometer gives signals particle by particle.
Test [2] relates to HeLa. In words: Disruption of mitochondrial membrane potential in human HeLa cells assessed as intact mitochondrial membrane at 10 uM after 12 hrs by JC1 staining based flow cytometry (reference value: 99.2%). The test is classed as functional.
The target in test [3] is Prostaglandin G/H synthase 1 (Homo sapiens, UniProt P23219). In words: Inhibition of COX1 (unknown origin) using arachidonic acid as substrate pretreated for 10 mins followed by substrate addition and measured after 2 mins by ELISA. The test is classed as ADME. (In general: In an ELISA, binding on a coated surface is turned into a signal by an enzyme label.)
Chain of Prostaglandin G/H synthase 1 (P23219 whole entry): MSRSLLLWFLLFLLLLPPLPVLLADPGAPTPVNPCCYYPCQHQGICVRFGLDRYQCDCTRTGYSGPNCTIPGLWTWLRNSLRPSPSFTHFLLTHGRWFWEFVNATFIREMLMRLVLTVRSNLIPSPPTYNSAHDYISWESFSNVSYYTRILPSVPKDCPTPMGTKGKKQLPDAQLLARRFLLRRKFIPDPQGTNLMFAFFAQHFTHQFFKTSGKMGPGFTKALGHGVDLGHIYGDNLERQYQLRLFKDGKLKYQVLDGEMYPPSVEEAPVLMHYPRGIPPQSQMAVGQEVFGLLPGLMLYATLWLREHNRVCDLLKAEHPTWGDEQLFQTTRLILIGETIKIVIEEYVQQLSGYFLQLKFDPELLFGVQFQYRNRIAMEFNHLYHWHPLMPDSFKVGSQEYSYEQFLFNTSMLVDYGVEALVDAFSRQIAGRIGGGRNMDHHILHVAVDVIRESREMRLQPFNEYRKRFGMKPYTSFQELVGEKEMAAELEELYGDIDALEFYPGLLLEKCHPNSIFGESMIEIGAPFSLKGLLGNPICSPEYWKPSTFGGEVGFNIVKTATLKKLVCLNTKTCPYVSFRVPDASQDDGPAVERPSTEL
Test [4] has as its target T1, Prostaglandin G/H synthase 2 (Homo sapiens, UniProt P35354).
T1 sequence (P35354 whole entry): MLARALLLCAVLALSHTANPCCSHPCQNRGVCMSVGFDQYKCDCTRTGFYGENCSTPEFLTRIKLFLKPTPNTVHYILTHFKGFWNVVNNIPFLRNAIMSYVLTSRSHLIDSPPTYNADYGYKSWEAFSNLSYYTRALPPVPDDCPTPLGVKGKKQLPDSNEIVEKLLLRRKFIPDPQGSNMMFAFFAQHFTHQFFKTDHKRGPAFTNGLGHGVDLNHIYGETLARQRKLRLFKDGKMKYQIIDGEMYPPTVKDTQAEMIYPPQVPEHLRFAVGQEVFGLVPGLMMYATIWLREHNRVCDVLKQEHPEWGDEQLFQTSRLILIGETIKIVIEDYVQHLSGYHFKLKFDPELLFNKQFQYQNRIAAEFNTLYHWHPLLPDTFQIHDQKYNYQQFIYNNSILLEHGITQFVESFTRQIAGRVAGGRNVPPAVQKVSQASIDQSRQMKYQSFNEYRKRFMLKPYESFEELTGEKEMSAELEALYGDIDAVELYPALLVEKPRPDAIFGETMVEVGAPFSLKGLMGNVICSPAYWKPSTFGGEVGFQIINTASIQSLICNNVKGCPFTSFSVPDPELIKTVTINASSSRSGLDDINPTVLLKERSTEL
In words: Inhibition of COX2 (unknown origin) using arachidonic acid as substrate pretreated for 10 mins followed by substrate addition and measured after 2 mins by ELISA.

For test [5], the species on record is Homo sapiens. In words: Selectivity index, ratio of IC50 for COX1 (unknown origin) to ratio of IC50 for COX2 (unknown origin). The essentials:
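Enzyme ELISA kit: COX-1 or COX-2 preincubated with compound at 0, 1, 10 or 100 μM for 10 min at 37 °C in 0.1 M Tris-HCl pH 8.0, 5 mM EDTA, 2 mM phenol, 1 μM heme. Started with 100 μM arachidonic acid for 2 min at 37 °C, stopped with 1 M HCl. PGH₂ reduced by stannous chloride; PGF2α read by enzyme immunoassay at 450 nm. Index taken as the ratio of the COX IC50 values.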

Test [6] concerns MCF7. Nature of the test: Antiproliferative activity against human MCF7 cells after 48 hrs by MTT assay. The note with it: MCF7, 48 h. The test is classed as functional, cell-based. A general note: Formazan colour is commonly taken as a measure of viable cells.
For test [7], the system named is B16-F10. In words: Antiproliferative activity against mouse B16F10 cells after 48 hrs by MTT assay. The test is classed as functional, cell-based. The following applies: B16-F10, 48 h. In outline: (§1)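 Cells kept in DMEM with 10% FBS, penicillin/streptomycin, 37 °C, 5% CO₂. Seeded at 5 × 10⁴ cells/well and allowed to adhere 12 h. Exposed to 0, 0.1, 1, 10 and 100 μM (final) for 48 h. Viability read by MTT reduction at OD 570 nm with 630 nm reference. IC50 reported as mean ± SD of three independent experiments.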

Test [8] has as its system A549. Nature of the test: Antiproliferative activity against human A549 cells after 48 hrs by MTT assay. The test is classed as functional, cell-based. The note with it: A549, 48 h. In outline: as §1
Test [9] has as its system HeLa. In words: Antiproliferative activity against human HeLa cells after 48 hrs by MTT assay. The test is classed as functional, cell-based.
The subject of test [10] is HEK-293T. In words: Cytotoxicity against human 293T cells after 48 hrs by MTT assay. The test is classed as cell-based.

With `N#CC(C#N)=NNc1cccc(Cl)c1` [CARBONYL CYANIDE M-CHLOROPHENYLHYDRAZONE], the figures for the Activity in test [1] and in [2] were 40.5% and 59.5%, respectively.

For orientation: IC50 means the concentration that inhibits the measured activity by half. Turning to `O=C(COc1cc(O)c2c(=O)cc(-c3ccccc3)oc2c1)OCc1cc(-c2cccc([N+](=O)[O-])c2)n(-c2ccccc2)n1`, the IC50 was 33.8 µM in [3]; 5.94 µM in [4]; 12.6 µM in [6]; 21.7 µM in test [7]; greater than 100 µM in [8]; 30.9 µM in test [9]. In [10], this compound returned an IC50 of 348 µM. The Ratio IC50 in [5] turned out to be 5.68.

As for `Cc1ccc(-n2nc(COC(=O)COc3cc(O)c4c(=O)cc(-c5ccccc5)oc4c3)cc2-c2ccc(F)cc2)cc1`, the IC50 is 30.2 µM in [3]; 2.84 µM in test [4]; 17.8 µM in test [6]; 65.8 µM in test [7]; 4.62 µM in test [8]; greater than 100 µM in [9]. In addition, half-maximal inhibition in test [10] (IC50) was put at 265 µM. The Ratio IC50 in test [5] stood at 10.6.

As to `O=C(COc1cc(O)c2c(=O)cc(-c3ccccc3)oc2c1)OCc1cc(-c2ccc(Cl)c(Cl)c2)n(-c2ccccc2)n1`, the IC50 was greater than 50 µM in test [3]; 6.83 µM in test [4]; 3.29 µM in test [6]; 6.44 µM in test [7]; 5.52 µM in test [8]; 6.28 µM in test [9]. Also, half-maximal inhibition in test [10] (IC50) required 233 µM. Further, in [5], the Ratio IC50 was greater than 7.

In the case of `COc1cccc(-c2cc(COC(=O)COc3cc(O)c4c(=O)cc(-c5ccccc5)oc4c3)nn2-c2ccccc2)c1`, the IC50 worked out at 25.5 µM in [3]; 1.21 µM in test [4]; 5.12 µM in test [6]; 6.92 µM in test [7]; 13.6 µM in test [8]; 13.6 µM in [9]. In test [10], the IC50 stood at 317 µM. The Ratio IC50 in test [5] was determined as 21.

As to `Cc1ccc(-n2nc(COC(=O)COc3cc(O)c4c(=O)cc(-c5ccccc5)oc4c3)cc2-c2cccc(C)c2)cc1`, the IC50 was 32.2 µM in test [3]; 1.19 µM in test [4]; 3.25 µM in [6]; 4.33 µM in [7]; 11.6 µM in [8]; 1.31 µM in test [9]. For the same compound, in [10], half-maximal inhibition (IC50) was put at 398 µM. Besides, the Ratio IC50 in [5] was 27.

As to `COc1ccc(-c2cc(COC(=O)COc3cc(O)c4c(=O)cc(-c5ccccc5)oc4c3)nn2-c2ccccc2)cc1`, the IC50 is 41.3 µM in test [3]; 0.54 µM in test [4]; 7.1 µM in test [6]; 1.76 µM in test [7]; 10.6 µM in [8]; 2.72 µM in test [9]. The IC50 in test [10] was 257 µM. Moreover, in test [5], the Ratio IC50 turned out to be 75.9.

Take `Cc1ccc(-n2nc(COC(=O)COc3cc(O)c4c(=O)cc(-c5ccccc5)oc4c3)cc2-c2ccc(C(F)(F)F)cc2)cc1`: the IC50 in test [3] was 29.7 µM; in [4], 5.02 µM; in [6], 6.21 µM; in test [7], 7.44 µM; in test [8], 5.07 µM; in [9], 4.32 µM. In test [10], this compound showed an IC50 of 212 µM. Moreover, the Ratio IC50 in test [5] was determined as 5.92.

Consider `O=C(COc1cc(O)c2c(=O)cc(-c3ccccc3)oc2c1)OCc1cc(-c2ccc(C(F)(F)F)cc2)n(-c2ccccc2)n1`, for which the IC50 in test [3] came out at 32.9 µM; in test [4], 4.33 µM; in test [6], 11 µM; in [7] it was 9.85 µM; in test [8], 8.02 µM; in test [9], 6.61 µM. Besides, the midpoint of inhibition in [10], the IC50, lay at 162 µM. For the same compound, in test [5], the Ratio IC50 stood at 7.61.

In the case of `O=C(COc1cc(O)c2c(=O)cc(-c3ccccc3)oc2c1)OCc1cc(-c2ccc(F)cc2)n(-c2ccccc2)n1`, the IC50 in test [3] is greater than 50 µM; in test [4], 2.54 µM; in [6], 3.82 µM; in [7] it was 6.24 µM; in test [8] it was 12 µM; in [9], greater than 100 µM. Also, the IC50 in [10] was 187 µM. For the same compound, in [5], the Ratio IC50 was greater than 20.

For the compound `Cc1ccc(-n2nc(COC(=O)COc3cc(O)c4c(=O)cc(-c5ccccc5)oc4c3)cc2-c2ccc(Cl)c(Cl)c2)cc1`, the IC50 in test [3] was 27.9 µM; in [4], 5.02 µM; in test [6], 22.2 µM; in test [7] it was 7.61 µM; in [8], greater than 100 µM; in test [9], 6.06 µM. This compound also had an IC50 in [10] of 273 µM. In test [5], the Ratio IC50 is 5.56.

`Cc1cccc(-c2cc(COC(=O)COc3cc(O)c4c(=O)cc(-c5ccccc5)oc4c3)nn2-c2ccccc2)c1`: the IC50 in test [3] was 39.1 µM; in [4], 1.36 µM; in test [6], 10.8 µM; in [7], 2.85 µM; in [8], greater than 100 µM; in test [9] it was 1.95 µM. In addition, the IC50 in test [10] stood at 316 µM. The Ratio IC50 in test [5] came out at 28.7.
